According to ChEMBL document CHEMBL5370639, “Structure-Based Lead Optimization of Enterovirus D68 2A Protease Inhibitors” (J Med Chem, 2023):

Columns and labels:
enterovirus D68 = assay: Antiviral activity against enterovirus D68 US/MO/14-18947 infected in human RD cells assessed as reduction in virus induced cytopathic effect by neutral red staining based CPE assay; type: functional, organism-based; conditions: Enterovirus D, US/MO/14-18947, RD
In short: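 RD cells seeded overnight to ~90% confluency, washed with PBS containing Mg/Ca, infected with virus in DMEM/2% FBS/30 mM MgCl2 for at least 1 h at 33 °C, then compound added. Cells stained with 66 μg/mL neutral red for 2 h; uptake read at 540 nm. EC50 from dose-response fit; mean ± SD of two independent experiments, three repeats each.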

[1] = Inhibition of Enterovirus D68 US/KY/14-18953 2A protease expressed in Escherichia coli BL21(DE3) using Dabcyl-KIRIVNT/GPGEGGE-Edans as substrate incubated for 2 hrs by FRET assay
[2] = Cytotoxicity against human RD cells assessed as reduction in cell viability by neutral red staining based CPE assay; type: toxicity; conditions: RD cells
In short: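 Uninfected RD cells, grown overnight to ~90% confluency, treated with compound under otherwise the same handling as the antiviral assay. Viability by neutral red uptake (66 μg/mL, 2 h, absorbance 540 nm). CC50 from best-fit dose-response curve; mean ± SD of two independent experiments, three repeats each.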

| SMILES | IC50 [1] [nM] | EC50 (enterovirus D68) [nM] | CC50 [2] [nM] |
| --- | --- | --- | --- |
| CCC[C@@H](C#N)NC(=O)[C@@H]1[C@H]2CCC[C@H]2CN1C(=O)[C@@H](NC(=O)CC12CC3CC(CC(C3)C1)C2)C(C)(C)C | 1320 | 3920 | > 150000 |
| CC(C)(C)[C@H](NC(=O)NC12CC3CC(CC(C3)C1)C2)C(=O)N1C[C@@H]2CCC[C@@H]2[C@H]1C(=O)N[C@@H](Cc1ccc(F)cc1)C(=O)C(=O)NC1CC1 | 160 | 350 | 21300 |
| CCC[C@H](NC(=O)[C@H](CC1CCCCC1)NC(=O)[C@@H](NC(=O)CC12CC3CC(CC(C3)C1)C2)C(C)(C)C)C(=O)C(=O)NC1CC1 | – | > 290 | 290 |
| CCC[C@H](NC(=O)[C@@H]1[C@H]2CCC[C@H]2CN1C(=O)OCc1ccccc1)C(=O)C(=O)NC1CC1 | 4350 | 25900 | > 150000 |
| CC(C)(C)[C@H](NC(=O)CC12CC3CC(CC(C3)C1)C2)C(=O)N1C[C@@H]2CCC[C@@H]2[C@H]1C(=O)N[C@@H](Cc1ccc(F)cc1)C(=O)c1nc2ccccc2s1 | > 20000 | > 30000 | > 150000 |
| CCC[C@H](NC(=O)[C@@H]1[C@H]2CCC[C@H]2CN1C(=O)[C@@H](NC(C)=O)C(C)(C)C)C(=O)C(=O)NC1CC1 | 940 | 4650 | > 150000 |
| CCC[C@H](NC(=O)[C@@H]1[C@H]2CCC[C@H]2CN1C(=O)[C@@H](NC(=O)NC(C)(C)C)C(C)(C)C)C(=O)C(=O)NC1CC1 | 1160 | – | – |
| CCC[C@H](NC(=O)[C@@H](NC(=O)[C@@H](NC(=O)CC12CC3CC(CC(C3)C1)C2)C(C)(C)C)C1CCCCC1)C(=O)C(=O)NC1CC1 | – | > 1840 | 1840 |
| CC(C)(C)[C@H](NC(=O)CC12CC3CC(CC(C3)C1)C2)C(=O)N1C[C@@H]2CCC[C@@H]2[C@H]1C(=O)N[C@@H](Cc1ccc(F)cc1)C(=O)C(=O)NC1CC1 | 150 | 190 | 14100 |
| CC(C)C[C@H](NC(=O)[C@@H]1[C@H]2CCC[C@H]2CN1C(=O)[C@@H](NC(=O)CC12CC3CC(CC(C3)C1)C2)C(C)(C)C)C(=O)C(=O)NC1CC1 | 260 | 260 | 26300 |
| CC(C)(C)[C@H](NC(=O)[C@@H]1[C@H]2CCC[C@H]2CN1C(=O)[C@@H](NC(=O)CC12CC3CC(CC(C3)C1)C2)C(C)(C)C)C(=O)C(=O)NC1CC1 | > 20000 | > 30000 | > 150000 |
| CCC[C@H](NC(=O)[C@@H]1[C@H]2CCC[C@H]2CN1C(=O)[C@@H](NC(=O)OCc1ccccc1)C(C)(C)C)C(=O)C(=O)NC1CC1 | 760 | 2900 | > 150000 |

Continued by falling IC50 [1], values first:

| IC50 [1] [nM] | SMILES | EC50 (enterovirus D68) [nM] | CC50 [2] [nM] |
| --- | --- | --- | --- |
| 760 | CCC[C@H](NC(=O)[C@@H]1[C@H]2CCC[C@H]2CN1C(=O)[C@@H](NC(=O)/C=C/c1ccccc1)C(C)(C)C)C(=O)C(=O)NC1CC1 | 3990 | > 150000 |
| 400 | CCC[C@H](NC(=O)[C@@H]1[C@H]2CCC[C@H]2CN1C(=O)[C@@H](NC(=O)CC12CC3CC(CC(O)(C3)C1)C2)C(C)(C)C)C(=O)C(=O)NC1CC1 | 1850 | > 150000 |
| 360 | CCC[C@H](NC(=O)[C@@H]1[C@H]2CCC[C@H]2CN1C(=O)[C@@H](NC(=O)[C@@H](NC(=O)OCc1ccccc1)C1CCCCC1)C(C)(C)C)C(=O)C(=O)NC1CC1 | 830 | > 150000 |
| 350 | CC(C)(C)[C@H](NC(=O)CC12CC3CC(CC(C3)C1)C2)C(=O)N1C[C@@H]2CCC[C@@H]2[C@H]1C(=O)N[C@H](C(=O)C(=O)NC1CC1)c1ccc(F)cc1 | 780 | 24100 |
| 250 | CCC[C@H](NC(=O)[C@@H]1[C@H]2CCC[C@H]2CN1C(=O)[C@@H](NC(=O)Cc1ccccc1)C(C)(C)C)C(=O)C(=O)NC1CC1 | 1970 | > 150000 |
| 230 | CC(C)(C)[C@H](NC(=O)CC12CC3CC(CC(C3)C1)C2)C(=O)N1C[C@@H]2CCC[C@@H]2[C@H]1C(=O)N[C@H](C(=O)C(=O)NC1CC1)c1ccccc1 | 570 | 35800 |
| 190 | CC(C)(C)[C@H](NC(=O)CC12CC3CC(CC(C3)C1)C2)C(=O)N1C[C@@H]2CCC[C@@H]2[C@H]1C(=O)N[C@H](C(=O)C(N)=O)C1CCCCC1 | 140 | > 150000 |
| 180 | CC(C)(C)[C@H](NC(=O)CC12CC3CC(CC(C3)C1)C2)C(=O)N1C[C@@H]2CCC[C@@H]2[C@H]1C(=O)N[C@@H](Cc1c[nH]c2ccccc12)C(=O)C(=O)NC1CC1 | 280 | > 150000 |
| 180 | CC(C)(C)Oc1ccc(C[C@H](NC(=O)[C@@H]2[C@H]3CCC[C@H]3CN2C(=O)[C@@H](NC(=O)CC23CC4CC(CC(C4)C2)C3)C(C)(C)C)C(=O)C(=O)NC2CC2)cc1 | 1730 | 9790 |
| 160 | CCC[C@H](NC(=O)[C@@H]1[C@H]2CCC[C@H]2CN1C(=O)[C@@H](NC(=O)NC12CC3CC(CC(C3)C1)C2)C(C)(C)C)C(=O)C(=O)NC1CC1 | 700 | 42200 |
| 140 | CC(C)(C)[C@H](NC(=O)CC12CC3CC(CC(C3)C1)C2)C(=O)N1C[C@@H]2CCC[C@@H]2[C@H]1C(=O)N[C@@H](CC1CC1)C(=O)C(=O)NC1CC1 | 230 | 34900 |
| 140 | CCC[C@H](NC(=O)[C@@H]1[C@H]2CCC[C@H]2CN1C(=O)[C@@H](NC(=O)CC1CCC(F)(F)CC1)C(C)(C)C)C(=O)C(=O)NC1CC1 | 750 | > 50000 |
| 120 | CCC[C@H](NC(=O)[C@@H]1[C@H]2CCC[C@H]2CN1C(=O)[C@@H](NC(=O)CC1C2CC3CC(C2)CC1C3)C(C)(C)C)C(=O)C(=O)NC1CC1 (stereo partly specified) | 180 | > 150000 |
| 120 | COC[C@H](NC(=O)[C@@H]1[C@H]2CCC[C@H]2CN1C(=O)[C@@H](NC(=O)CC12CC3CC(CC(C3)C1)C2)C(C)(C)C)C(=O)C(=O)NC1CC1 | 2290 | 23200 |
| 120 | CC(C)(C)[C@H](NC(=O)CC12CC3CC(CC(C3)C1)C2)C(=O)N1C[C@@H]2CCC[C@@H]2[C@H]1C(=O)N[C@@H](Cc1ccsc1)C(=O)C(=O)NC1CC1 | 240 | 28200 |
| 100 | CCC[C@H](NC(=O)[C@@H]1[C@H]2CCC[C@H]2CN1C(=O)[C@@H](NC(=O)CC1CCCC1)C(C)(C)C)C(=O)C(=O)NC1CC1 | 700 | > 150000 |
| 90 | CC(C)[C@H](NC(=O)[C@@H]1[C@H]2CCC[C@H]2CN1C(=O)[C@@H](NC(=O)CC12CC3CC(CC(C3)C1)C2)C(C)(C)C)C(=O)C(=O)NC1CC1 | 160 | > 150000 |
| 90 | CCC[C@H](NC(=O)[C@@H]1[C@H]2CCC[C@H]2CN1C(=O)[C@@H](NC(=O)CC1CCCCC1)C(C)(C)C)C(=O)C(=O)NC1CC1 | 380 | > 150000 |
